Measurements from ChEMBL document CHEMBL1128256, “Synthesis, biological evaluation, and structure analysis of a series of new 1,5-anhydrohexitol nucleosides” (J Med Chem, 1995).
Values after ≈ are worked out from the molar mass of the structure shown.

Legend:
[1] = test system: E6SM; test: Tested for the minimum inhibitory concentration required to reduce herpes simplex virus type 2 (HSV-2) strain 196 induced cytopathogenicity by 50%.; assay type: functional; settings: Homo sapiens
Summary of the method: (§1)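 Inhibition of virus-induced cytopathogenicity in human embryonic skin-muscle (E6SM) fibroblasts seeded in 96-well trays. Viruses were HSV-1 (KOS, F, McIntyre), TK- HSV-1 B2006, TK-/TK+ HSV-1 clinical isolate VMW-1837 and HSV-2 (G, 196, Lyons). […] MCC is the lowest concentration giving microscopically detectable alteration of normal cell morphology; highest concentration tested was 400 µg/mL.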

[2] = test system: E6SM; test: Tested for the minimum inhibitory concentration required to reduce herpes simplex virus type 2 (HSV-2) strain G induced cytopathogenicity by 50%.; assay type: functional; settings: Homo sapiens; summary of the method: as §1
[3] = test system: E6SM; test: Tested for the minimum inhibitory concentration required to reduce herpes simplex virus type 2 (HSV-2) strain Lyons induced cytopathogenicity by 50%.; assay type: functional; settings: Homo sapiens; summary of the method: as §1
[4] = test system: E6SM; test: Tested for the minimum inhibitory concentration required to reduce herpes simplex virus type 1 (HSV-1) strain F induced cytopathogenicity by 50%.; assay type: functional; settings: Homo sapiens; summary of the method: as §1
[5] = test system: E6SM; test: Tested for the minimum inhibitory concentration required to reduce herpes simplex virus type 1 (HSV-1) strain KOS induced cytopathogenicity by 50%.; assay type: functional; settings: Homo sapiens; summary of the method: as §1
[6] = test system: E6SM; test: Tested for the minimum inhibitory concentration required to reduce herpes simplex virus type 1 (HSV-1) strain McIntyre induced cytopathogenicity by 50%.; assay type: functional; settings: Homo sapiens; summary of the method: as §1
[7] = test system: E6SM; test: Tested for the minimum inhibitory concentration required to reduce vaccinia virus(VV) induced cytopathogenicity by 50%.; assay type: functional; settings: Homo sapiens
[8] = test system: E6SM; test: Tested for the minimum inhibitory concentration required to reduce vesicular stomatitis virus(VSV) induced cytopathogenicity by 50%; assay type: functional; settings: Homo sapiens
[9] = test system: E6SM; test: Tested for the minimum inhibitory concentration required to reduce herpes simplex virus type 1 (TK- / TK+ HSV-1) strain VMW-1837 induced cytopathogenicity by 50%.; assay type: functional; settings: Homo sapiens; summary of the method: as §1
[10] = test system: E6SM; test: Tested for the minimum cytotoxic concentration required to cause a microscopically detectable alteration of normal cell morphology in human embryonic skin muscle (E6SM) fibroblast cell cultures.; assay type: functional; summary of the method: as §1
[11] = test system: E6SM; test: Tested for the minimum inhibitory concentration required to reduce thymidine kinase deficient herpes simplex virus type 1 (TK- HSV-1) strain B2006 induced cytopathogenicity by 50%.; assay type: functional; settings: Homo sapiens; summary of the method: as §1
[12] = test system: HEL; test: Tested for the cytotoxic concentration, required to reduce cell growth by 50% in human embryonic lung (HEL) cells.; assay type: functional
Summary of the method: (§2)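 Virus plaque formation assay in human embryonic lung (HEL) cells seeded in 96-well trays. Targets were TK+ VZV (Oka, YS), TK- VZV (07/1, YS/R) and CMV (AD169, Davis). Value is the concentration that reduces plaque number by 50%. Cytotoxicity in HEL cells was taken as the concentration that reduces cell growth by 50%.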

[13] = test system: HEL; test: Tested for the inhibitory concentration required to reduce TK+ Varicella-Zoster virus (TK+ VZV) strain OKA plaque formation by 50%.; assay type: functional, cell-based; settings: Homo sapiens
[14] = test system: HEL; test: Tested for the inhibitory concentration required to reduce TK+ Varicella-Zoster virus (TK+ VZV) strain YS plaque formation by 50%; assay type: functional, cell-based; settings: Homo sapiens
[15] = test system: HEL; test: Tested for the inhibitory concentration required to reduce cytomegalovirus (CMV) strain AD-169 plaque formation by 50%.; assay type: functional, cell-based; settings: Homo sapiens; summary of the method: as §2
[16] = test system: HEL; test: Tested for the inhibitory concentration required to reduce cytomegalovirus (CMV) strain Davis plaque formation by 50%.; assay type: functional, cell-based; settings: Homo sapiens; summary of the method: as §2
[17] = test system: HEL; test: Tested for the inhibitory concentration required to reduce thymidine kinase deficient Varicella-Zoster virus (TK- VZV) strain YS/R plaque formation by 50%.; assay type: functional, cell-based; settings: Homo sapiens
[18] = test system: E6SM; test: Tested for the minimum inhibitory concentration required to reduce herpes simplex virus type 2 (HSV-2) strain 196 induced cytopathogenicity by 50%; assay type: functional; settings: Homo sapiens; summary of the method: as §1
[19] = test system: E6SM; test: Tested for the minimum inhibitory concentration required to reduce herpes simplex virus type 2 (HSV-2) strain G induced cytopathogenicity by 50%; assay type: functional; settings: Homo sapiens; summary of the method: as §1
[20] = test system: E6SM; test: Tested for the minimum inhibitory concentration required to reduce herpes simplex virus type 2 (HSV-2) strain Lyons induced cytopathogenicity by 50%; assay type: functional; settings: Homo sapiens; summary of the method: as §1
[21] = test system: E6SM; test: Tested for the minimum inhibitory concentration required to reduce herpes simplex virus type 1 (HSV-1) strain KOS induced cytopathogenicity by 50%; assay type: functional; settings: Homo sapiens; summary of the method: as §1
[22] = test system: E6SM; test: Tested for the minimum inhibitory concentration required to reduce herpes simplex virus type 1 (HSV-1) strain McIntyre induced cytopathogenicity by 50%; assay type: functional; settings: Homo sapiens; summary of the method: as §1
[23] = test system: E6SM; test: Tested for the minimum inhibitory concentration required to reduce herpes simplex virus type 1 (TK/ TK+HSV-1) strain VMW-1837 induced cytopathogenicity by 50%; assay type: functional; settings: Homo sapiens; summary of the method: as §1
[24] = test system: E6SM; test: Tested for the minimum cytotoxic concentration required to cause a microscopically detectable alteration of normal cell morphology in human embryonic skin muscle (E6SM) fibroblast cell cultures; assay type: functional
Summary of the method: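 Cytotoxicity in human embryonic skin-muscle (E6SM) fibroblasts seeded in 96-well trays, scored microscopically as altered normal cell morphology. Tested up to 400 µg/mL.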

[25] = test system: E6SM; test: Tested for the minimum inhibitory concentration required to reduce thymidine kinase deficient herpes simplex virus type 1 (TK- HSV-1) strain B2006 induced cytopathogenicity by 50%; assay type: functional; settings: Homo sapiens; summary of the method: as §1
[26] = test system: HEL; test: Tested for the cytotoxic concentration, required to reduce cell growth by 50% in human embryonic lung (HEL) cells; assay type: functional; summary of the method: as §2
[27] = test system: HEL; test: Tested for the inhibitory concentration required to reduce TK+ Varicella-Zoster virus (TK+VZV) strain YS plaque formation by 50%; assay type: functional, cell-based; settings: Homo sapiens; summary of the method: as §2
[28] = test system: HEL; test: Tested for the inhibitory concentration required to reduce TK+varicella-zoster virus (TK+ VZV) strain OKA plaque formation by 50%; assay type: functional, cell-based; settings: Homo sapiens; summary of the method: as §2
[29] = test system: HEL; test: Tested for the inhibitory concentration required to reduce cytomegalovirus (CMV) strain Davis plaque formation by 50%; assay type: functional, cell-based; settings: Homo sapiens; summary of the method: as §2
[30] = test system: HEL; test: Tested for the inhibitory concentration required to reduce thymidine kinase deficient Varicella-Zoster virus (TK-VZV) strain 07/1 plaque formation by 50%; assay type: functional, cell-based; settings: Homo sapiens; summary of the method: as §2
[31] = test system: HEL; test: Tested for the inhibitory concentration required to reduce thymidine kinase deficient Varicella-Zoster virus (TK-VZV) strain YS/R plaque formation by 50%; assay type: functional, cell-based; settings: Homo sapiens; summary of the method: as §2
[32] = test system: HEL; test: Tested for the inhibitory concentration required to reduce cytomegalovirus (CMV) strain AD-169 plaque formation by 50%; assay type: functional, cell-based; settings: Homo sapiens; summary of the method: as §2
[33] = test system: E6SM; test: Tested for the minimum inhibitory concentration required to reduce thymidine kinase deficient herpes simplex virus type 1 (TK- / TK+ HSV-1) strain VMW-1837 induced cytopathogenicity by 50%.; assay type: functional; settings: Homo sapiens; summary of the method: as §1
[34] = test system: HEL; test: Tested for the inhibitory concentration required to reduce thymidine kinase deficient Varicella-Zoster virus (TK- VZV) strain 07/1 plaque formation by 50%.; assay type: functional, cell-based; settings: Homo sapiens
[35] = test system: HEL; test: Tested for the inhibitory concentration required to reduce thymidine kinase plus Varicella-Zoster virus (TKplus VZV) strain OKA plaque formation by 50%.; assay type: functional, cell-based; settings: Homo sapiens; summary of the method: as §2

| SMILES | MIC [1] [µg/mL] | MIC [2] [µg/mL] | MIC [3] [µg/mL] | MIC [4] [µg/mL] | MIC [5] [µg/mL] | MIC [6] [µg/mL] | MIC [7] [µg/mL] | MIC [8] [µg/mL] | MIC [9] [µg/mL] | MCC [10] [µg/mL] | MIC [11] [µg/mL] | CC50 [12] [µg/mL] | IC50 [13] [µg/mL] | IC50 [14] [µg/mL] | IC50 [15] [µg/mL] | IC50 [16] [µg/mL] | IC50 [17] [µg/mL] | IC50 [34] [µg/mL] | other results |
| --- | --- | --- | --- | --- | --- | --- | --- | --- | --- | --- | --- | --- | --- | --- | --- | --- | --- | --- | --- |
| Nc1nc(=O)n(C2COC(CO)C(O)C2)cc1I (stereo not drawn) | 20 (≈ 54.5 µM) | 7 (≈ 19.1 µM) | 20 (≈ 54.5 µM) | 0.7 (≈ 1.91 µM) | 2 (≈ 5.45 µM) | 2 (≈ 5.45 µM) | 150 (≈ 409 µM) | > 400 | 70 (≈ 191 µM) | > 400 | 300 (≈ 817 µM) | > 50 | > 40 | > 40 | > 40 | > 40 | 7.6 (≈ 20.7 µM) | – | – |
| OCC1OCC(n2cnc3c(O)ncnc32)CC1O (stereo not drawn) | – | – | – | 300 (≈ 1130 µM) | – | – | – | – | – | – | – | – | – | – | – | – | – | – | MIC [18]: 300 µg/mL (≈ 1130 µM); MIC [19]: > 400 µg/mL; MIC [20]: 300 µg/mL (≈ 1130 µM); MIC [21]: > 400 µg/mL; MIC [22]: > 400 µg/mL; MIC [23]: 300 µg/mL (≈ 1130 µM); MCC [24]: > 400 µg/mL; MIC [25]: > 400 µg/mL; CC50 [26]: > 50 µg/mL; IC50 [27]: 25 µg/mL (≈ 93.9 µM); IC50 [28]: > 40 µg/mL; IC50 [29]: > 40 µg/mL; IC50 [30]: > 40 µg/mL; IC50 [31]: > 40 µg/mL; IC50 [32]: > 40 µg/mL |
| Nc1nc(=O)n(C2COC(CO)C(O)C2)cc1F (stereo not drawn) | – | 2 (≈ 7.71 µM) | – | – | 0.2 (≈ 0.771 µM) | – | 0.2 (≈ 0.771 µM) | > 200 | – | > 400 | 0.07 (≈ 0.27 µM) | 2 (≈ 7.71 µM) | – | 3.5 (≈ 13.5 µM) | 0.9 (≈ 3.47 µM) | 0.5 (≈ 1.93 µM) | 7 (≈ 27 µM) | 5 (≈ 19.3 µM) | MIC [33]: 2 µg/mL (≈ 7.71 µM); IC50 [35]: 2.9 µg/mL |
| O=c1[nH]c(=O)n(C2COC(CO)C(O)C2)cc1/C=C/Br (stereo not drawn) | 70 (≈ 202 µM) | 150 (≈ 432 µM) | 70 (≈ 202 µM) | 2 (≈ 5.76 µM) | 0.4 (≈ 1.15 µM) | 0.4 (≈ 1.15 µM) | – | – | 70 (≈ 202 µM) | > 400 | > 100 | 50 (≈ 144 µM) | 1.4 (≈ 4.03 µM) | 1.4 (≈ 4.03 µM) | > 10 | 23 (≈ 66.3 µM) | 40 (≈ 115 µM) | 20 (≈ 57.6 µM) | – |
